The test system of series [1] is U-251. Kind of series: Antiproliferative activity against human U251 cells after 48 hrs by sulforhodamine B assay. The note with it: U-251, 48 h. It is filed as functional. An outline of the steps:
(§1)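 Tumor cells grown in RPMI 1640 with 5% fetal bovine serum, with penicillin/streptomycin in experimental cultures. Exposed in 96-well plates to samples in DMSO/RPMI at 0.25, 2.5, 25 and 250 µg/mL, 37 °C, 5% CO2, 48 h. Fixed with 50% trichloroacetic acid before (T0) and after treatment, protein stained with sulforhodamine B and read at 540 nm. GI50, TGI and LC50 in µg/mL from dose-response curves by non-linear regression.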

Series [2] concerns MCF7. Kind of series: Antiproliferative activity against human MCF7 cells after 48 hrs by sulforhodamine B assay. The note with it: MCF7, 48 h. Type of series: functional. In outline: as §1
Series [3] relates to NCI/ADR-RES. The experiment in a line: Antiproliferative activity against human NCI/ADR-RES cells after 48 hrs by sulforhodamine B assay. It is filed as functional. An outline of the steps: as §1
For series [4], the system named is 786-0. Kind of series: Antiproliferative activity against human 786-0 cells after 48 hrs by sulforhodamine B assay. It is filed as functional. The note with it: 786-0, 48 h. In outline:
as §1

Series [5] relates to NCI-H460. Kind of series: Antiproliferative activity against human NCI-H460 cells after 48 hrs by sulforhodamine B assay. Type of series: functional. The note with it: NCI-H460, 48 h. An outline of the steps: as §1
Series [6] is described as follows: Antiproliferative activity against human PC3 cells after 48 hrs by sulforhodamine B assay. It is filed as functional. The conditions noted are these: PC-3, 48 h. In outline: as §1
Series [7] in a line: Antiproliferative activity against human OVCAR3 cells after 48 hrs by sulforhodamine B assay. The note with it: OVCAR-3, 48 h. Type of series: functional. In outline: as §1
For series [8], the system named is HaCaT. The experiment in a line: Cytotoxicity against human HaCaT cells after 48 hrs by sulforhodamine B assay. It is filed as cell-based.
Series [9] relates to U-251. Kind of series: Antiproliferative activity against human U251 cells assessed as tumor growth inhibition after 48 hrs by sulforhodamine B assay. It is filed as functional. The note with it: U-251, 48 h. An outline of the steps:
as §1

Series [10] concerns MCF7. The experiment in a line: Antiproliferative activity against human MCF7 cells assessed as tumor growth inhibition after 48 hrs by sulforhodamine B assay. The note with it: MCF7, 48 h. It is filed as functional. In outline:
as §1

The test system of series [11] is NCI/ADR-RES. Kind of series: Antiproliferative activity against human NCI/ADR-RES cells assessed as tumor growth inhibition after 48 hrs by sulforhodamine B assay. Type of series: functional. An outline of the steps:
as §1

Series [12] relates to 786-0. Kind of series: Antiproliferative activity against human 786-0 cells assessed as tumor growth inhibition after 48 hrs by sulforhodamine B assay. It is filed as functional. The conditions noted are these: 786-0, 48 h. In outline: as §1
The test system of series [13] is NCI-H460. Kind of series: Antiproliferative activity against human NCI-H460 cells assessed as tumor growth inhibition after 48 hrs by sulforhodamine B assay. Type of series: functional. The conditions noted are these: NCI-H460, 48 h. An outline of the steps:
as §1

Series [14] can be described thus: Antiproliferative activity against human PC3 cells assessed as tumor growth inhibition after 48 hrs by sulforhodamine B assay. Type of series: functional. The note with it: PC-3, 48 h. In outline: as §1
Series [15] can be described thus: Antiproliferative activity against human OVCAR3 cells assessed as tumor growth inhibition after 48 hrs by sulforhodamine B assay. The note with it: OVCAR-3, 48 h. Type of series: functional. An outline of the steps: as §1
Series [16] has as its system HaCaT. Kind of series: Cytotoxicity against human HaCaT cells assessed as tumor growth inhibition after 48 hrs by sulforhodamine B assay. Type of series: cell-based. In outline: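 Non-tumor lines (human HaCaT keratinocytes; Vero) in RPMI 1640 with 5% FBS, with penicillin/streptomycin added to experimental cultures. 48 h exposure at 0.25–250 µg/mL (DMSO/RPMI), 37 °C, 5% CO2. TCA fixation at time zero and at end, sulforhodamine B protein stain, absorbance 540 nm. TGI (total growth inhibition) from non-linear regression of the dose-response curve.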

Values after ≈ are worked out from the molar mass of the structure shown. Bounds are passed on as bounds.

As for `CCCCC/C=C\C/C=C\CCCCCCCC(=O)N1CCCCC1`, the GI50 in the series on U-251 [1] stood at 44.2 µg/mL (≈ 127 µM); in the series with MCF7 [2], 22.1 µg/mL (≈ 63.6 µM); in the series on NCI/ADR-RES [3] it was 63.2 µg/mL (≈ 182 µM); in the series on 786-0 [4] it was 58.4 µg/mL (≈ 168 µM); with NCI-H460 [5] it was 29.1 µg/mL (≈ 83.7 µM); in series [6] it was 53.6 µg/mL (≈ 154 µM). The molecule also registered a GI50 in [7] of 48.9 µg/mL (≈ 141 µM). In the series on HaCaT [8], this molecule showed an LC50 of 4.2 µg/mL (≈ 12.1 µM). Further, the TGI in the series with U-251 [9] was 22.1 µg/mL (≈ 63.6 µM); with MCF7 [10], 44.2 µg/mL (≈ 127 µM); with NCI/ADR-RES [11], 63.2 µg/mL (≈ 182 µM); with 786-0 [12] it was 29.1 µg/mL (≈ 83.7 µM); in the series on NCI-H460 [13], 53.6 µg/mL (≈ 154 µM); in series [14], 48.9 µg/mL (≈ 141 µM). Moreover, the TGI stood at 58.4 µg/mL (≈ 168 µM) in series [15] and 30.5 µg/mL (≈ 87.7 µM) in the series on HaCaT [16].
Regarding `CCCCCCCC/C=C/CCCCCCCC(=O)N[C@@H](C)c1ccccc1`, the GI50 with MCF7 [2] was determined as 110 µg/mL (≈ 286 µM); in series [7], 21.7 µg/mL (≈ 56.3 µM). In addition, in the series with HaCaT [8], the LC50 is 24.6 µg/mL (≈ 63.8 µM). Besides, the TGI (in the series with U-251 [9]; in the series with MCF7 [10]; in the series on NCI/ADR-RES [11]; in the series on 786-0 [12]; with NCI-H460 [13]; in series [14]) was more than 250 µg/mL throughout. Moreover, the TGI (in series [15]; in the series on HaCaT [16]) was more than 250 µg/mL throughout.
Consider `CCCCCC[C@@H](O)C/C=C\CCCCCCCC(=O)N1CCCCC1`, for which the GI50 was 14.8 µg/mL (≈ 40.5 µM) in the series with U-251 [1]; 6.3 µg/mL (≈ 17.2 µM) in the series on MCF7 [2]; 22.7 µg/mL (≈ 62.1 µM) in the series with NCI/ADR-RES [3]; 24.2 µg/mL (≈ 66.2 µM) in the series with 786-0 [4]; 10.7 µg/mL (≈ 29.3 µM) in the series on NCI-H460 [5]; 23.3 µg/mL (≈ 63.7 µM) in [6]. The GI50 in [7] was determined as 16.6 µg/mL (≈ 45.4 µM). Besides, the LC50 in the series with HaCaT [8] amounted to 2.6 µg/mL (≈ 7.11 µM). In addition, the TGI in the series with U-251 [9] was 6.3 µg/mL (≈ 17.2 µM); in the series on MCF7 [10] it was 14.8 µg/mL (≈ 40.5 µM); with NCI/ADR-RES [11], 22.7 µg/mL (≈ 62.1 µM); in the series with 786-0 [12], 10.7 µg/mL (≈ 29.3 µM); with NCI-H460 [13], 23.3 µg/mL (≈ 63.7 µM); in series [14], 16.6 µg/mL (≈ 45.4 µM). Further, the TGI turned out to be 24.2 µg/mL (≈ 66.2 µM) in [15] and 12.8 µg/mL (≈ 35 µM) with HaCaT [16].
With `CCCCCCCCCCCCCCCCCC(=O)N1CCOCC1`, the GI50 in the series with U-251 [1] turned out to be 39.9 µg/mL (≈ 113 µM); with MCF7 [2], 42.8 µg/mL (≈ 121 µM); with NCI/ADR-RES [3], 33.1 µg/mL (≈ 93.6 µM); in the series with 786-0 [4], 41.1 µg/mL (≈ 116 µM); with NCI-H460 [5], 53.1 µg/mL (≈ 150 µM); in [6], 41.1 µg/mL (≈ 116 µM). This molecule yielded a GI50 in series [7] of 43.3 µg/mL (≈ 122 µM). In addition, the LC50 with HaCaT [8] came out at 41.5 µg/mL (≈ 117 µM). Moreover, the TGI was found to be 82.6 µg/mL (≈ 234 µM) in the series with U-251 [9]; 81.7 µg/mL (≈ 231 µM) in the series with MCF7 [10]; 86.9 µg/mL (≈ 246 µM) with NCI/ADR-RES [11]; 85.6 µg/mL (≈ 242 µM) in the series on 786-0 [12]; 161 µg/mL (≈ 455 µM) in the series with NCI-H460 [13]; 102 µg/mL (≈ 290 µM) in series [14]. For the same molecule, the TGI in series [15] stood at 111 µg/mL (≈ 314 µM); in the series on HaCaT [16], 94.2 µg/mL (≈ 266 µM).
In the case of `CCCCCCCCCCCCCCCCCC(=O)NCCO` [N-(2-HYDROXYETHYL)STEARAMIDE], the GI50 turned out to be 117 µg/mL (≈ 357 µM) with U-251 [1]; 130 µg/mL (≈ 395 µM) in the series on MCF7 [2]; 158 µg/mL (≈ 481 µM) in the series with NCI/ADR-RES [3]; 75.6 µg/mL (≈ 231 µM) in series [6]; 158 µg/mL (≈ 481 µM) in series [7]. In addition, in the series on HaCaT [8], the LC50 was found to be 117.7 µg/mL (≈ 359 µM). Besides, the TGI (with U-251 [9]; in the series with MCF7 [10]; in the series with NCI/ADR-RES [11]; with 786-0 [12]; in the series with NCI-H460 [13]; in [14]) was more than 250 µg/mL throughout. The TGI (in [15]; in the series on HaCaT [16]) was more than 250 µg/mL throughout.
As for `CCCCCCCCCCCCCCCC(=O)NCCO` [PALMIDROL], the GI50 in the series with NCI/ADR-RES [3] is 158 µg/mL (≈ 527 µM). The total growth inhibition concentration (TGI) (with U-251 [9]; with MCF7 [10]; in the series with NCI/ADR-RES [11]; in the series with 786-0 [12]; in the series on NCI-H460 [13]; in series [14]) was more than 250 µg/mL each time. For the same molecule, the TGI (in [15]; with HaCaT [16]) was more than 250 µg/mL throughout.

The values are drawn from ChEMBL document CHEMBL3392966, “Antiproliferative activity of synthetic fatty acid amides from renewable resources” (Bioorg Med Chem, 2015).
